By pIC50 is commonly meant −log10 of the IC50, conventionally taken in molar units.

Structures are written as SMILES. pIC50: −log10 of the molar value.

Data on three compounds can be found in ChEMBL document CHEMBL2157871, “Identification of a novel and orally available benzimidazole derivative as an NPY Y5 receptor antagonist with in vivo efficacy” (Bioorg Med Chem Lett, 2012).

In one series the target is Cytochrome P450 3A4 (Homo sapiens, UniProt P08684). Nature of the series: Inhibition of CYP3A4. In kind it is ADME.
Series [1] is described as follows: Metabolic stability in rat liver microsomes assessed as compound remaining after 30 mins. In kind it is ADME, Microsome. As to conditions: read-out: Stability. In short, it runs like this:
(§1)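 Human or rat liver microsomes incubated with compound for 30 min. Result given as percent of parent compound remaining.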
On the technique in general: Liver microsomes are vesicles of endoplasmic reticulum, rich in cytochrome P450 enzymes.

For series [2], the system named is Mus musculus. Nature of the series: Antiobesity activity in DIO mouse assessed as decrease in [cPP(1 to 7),NPY(19 to 23),Ala(31),Alb(32),Gln(34)]-induced food intake at 12.5 mg/kg, po administered 1 hr prior to [cPP(1 to 7),NPY(19 to 23),Ala(31),Alb(32),Gln(34)]-induction measured at 4 hrs relative to vehicle-treated control. More on the design: scale not given: the % may be the effect or the level left. In kind it is functional. The method, boiled down: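 Diet-induced obese mice dosed orally at 12.5 mg/kg 1 h before icv injection of a Y5-selective agonist (0.1 nmol). Cumulative food intake recorded over the following 4 h.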

A further series deals with Cytochrome P450 2D6 (Homo sapiens, UniProt P10635). Nature of the series: Inhibition of CYP2D6. It is filed as ADME.
Series [3] concerns Mus musculus. Nature of the series: Antiobesity activity in DIO mouse assessed as decrease in [cPP(1 to 7),NPY(19 to 23),Ala(31),Alb(32),Gln(34)]-induced food intake at 12.5 mg/kg, po administered 1 hr prior to [cPP(1 to 7),NPY(19 to 23),Ala(31),Alb(32),Gln(34)]-induction measured at 2 hrs relative to vehicle-treated control. It is filed as functional. More on the design: scale not given: the % may be the effect or the level left.

Series [4] in a line: Kinetic solubility of the compound in 1%DMSO at pH 6.8. In kind it is physicochemical. Particulars: read-out: Kinetic_solubility. The method, boiled down: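 Kinetic solubility measured at pH 6.8 from a 1% DMSO solution.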
The next series concerns the target Cytochrome P450 2C19 (Homo sapiens, UniProt P33261). In words: Inhibition of CYP2C19. It is filed as ADME.
The next series addresses Cytochrome P450 2C9 (Homo sapiens, UniProt P11712). Nature of the series: Inhibition of CYP2C9. It is filed as ADME.
Series [5] is described as follows: Metabolic stability in human liver microsomes assessed as compound remaining after 30 mins. As to conditions: read-out: Stability. In kind it is ADME, Microsome. The method, boiled down: as §1
The next series concerns the target T1, Cytochrome P450 1A2 (Homo sapiens, UniProt P05177).
T1 sequence (P05177 whole entry): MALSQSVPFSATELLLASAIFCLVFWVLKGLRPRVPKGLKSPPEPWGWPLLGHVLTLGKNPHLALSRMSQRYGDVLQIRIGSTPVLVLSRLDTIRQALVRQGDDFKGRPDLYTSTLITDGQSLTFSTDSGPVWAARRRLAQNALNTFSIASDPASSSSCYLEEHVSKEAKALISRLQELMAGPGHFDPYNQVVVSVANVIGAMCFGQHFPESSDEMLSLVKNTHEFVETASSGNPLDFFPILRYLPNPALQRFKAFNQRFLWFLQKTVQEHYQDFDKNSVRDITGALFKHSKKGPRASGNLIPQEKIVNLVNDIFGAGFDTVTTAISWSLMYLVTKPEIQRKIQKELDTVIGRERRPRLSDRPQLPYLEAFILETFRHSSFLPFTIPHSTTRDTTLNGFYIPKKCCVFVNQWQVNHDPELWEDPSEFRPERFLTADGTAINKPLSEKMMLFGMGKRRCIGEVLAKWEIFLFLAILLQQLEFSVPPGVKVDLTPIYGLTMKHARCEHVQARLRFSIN
In words: Inhibition of CYP1A2. In kind it is ADME.

The target in series [6] is T2, Neuropeptide Y receptor type 5 (Mus musculus, UniProt O70342).
T2 sequence (O70342 whole entry): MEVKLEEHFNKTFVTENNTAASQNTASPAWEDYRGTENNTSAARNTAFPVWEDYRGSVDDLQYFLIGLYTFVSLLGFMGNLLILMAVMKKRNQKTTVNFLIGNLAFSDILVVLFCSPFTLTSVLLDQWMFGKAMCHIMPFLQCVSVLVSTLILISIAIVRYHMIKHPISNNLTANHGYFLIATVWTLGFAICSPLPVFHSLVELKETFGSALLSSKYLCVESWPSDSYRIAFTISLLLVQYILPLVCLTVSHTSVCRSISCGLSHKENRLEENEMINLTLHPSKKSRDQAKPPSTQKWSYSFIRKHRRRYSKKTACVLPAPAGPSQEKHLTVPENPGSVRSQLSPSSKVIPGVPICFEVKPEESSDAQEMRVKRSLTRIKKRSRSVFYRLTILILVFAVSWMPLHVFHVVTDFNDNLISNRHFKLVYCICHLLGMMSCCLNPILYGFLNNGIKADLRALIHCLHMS
Nature of the series: Displacement of [125I]PYY from mouse NPY Y5 receptor. In short, it runs like this: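 Competition binding at mouse NPY Y5 receptors with 125I-PYY as ligand. IC50 is the concentration giving 50% inhibition of total specific binding, taken as the mean of two or more independent assays.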
(In a radioligand displacement assay an active substance lowers the binding of a labelled ligand.)

Cytochrome P450 2C9, sequence (P11712 whole entry): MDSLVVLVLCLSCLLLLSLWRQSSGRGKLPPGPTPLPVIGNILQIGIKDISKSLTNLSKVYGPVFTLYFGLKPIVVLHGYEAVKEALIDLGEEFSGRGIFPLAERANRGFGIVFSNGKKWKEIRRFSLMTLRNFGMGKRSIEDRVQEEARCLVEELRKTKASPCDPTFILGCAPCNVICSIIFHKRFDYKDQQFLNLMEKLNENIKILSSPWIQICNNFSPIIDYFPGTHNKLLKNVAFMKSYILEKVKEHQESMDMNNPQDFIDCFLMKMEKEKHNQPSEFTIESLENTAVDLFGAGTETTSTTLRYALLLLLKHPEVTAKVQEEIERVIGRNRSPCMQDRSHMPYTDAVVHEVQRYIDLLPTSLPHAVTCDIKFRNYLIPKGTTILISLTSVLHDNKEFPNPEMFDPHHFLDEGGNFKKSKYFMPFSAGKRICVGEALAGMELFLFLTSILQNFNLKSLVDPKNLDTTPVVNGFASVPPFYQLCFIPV
Cytochrome P450 2C19, sequence (P33261 whole entry): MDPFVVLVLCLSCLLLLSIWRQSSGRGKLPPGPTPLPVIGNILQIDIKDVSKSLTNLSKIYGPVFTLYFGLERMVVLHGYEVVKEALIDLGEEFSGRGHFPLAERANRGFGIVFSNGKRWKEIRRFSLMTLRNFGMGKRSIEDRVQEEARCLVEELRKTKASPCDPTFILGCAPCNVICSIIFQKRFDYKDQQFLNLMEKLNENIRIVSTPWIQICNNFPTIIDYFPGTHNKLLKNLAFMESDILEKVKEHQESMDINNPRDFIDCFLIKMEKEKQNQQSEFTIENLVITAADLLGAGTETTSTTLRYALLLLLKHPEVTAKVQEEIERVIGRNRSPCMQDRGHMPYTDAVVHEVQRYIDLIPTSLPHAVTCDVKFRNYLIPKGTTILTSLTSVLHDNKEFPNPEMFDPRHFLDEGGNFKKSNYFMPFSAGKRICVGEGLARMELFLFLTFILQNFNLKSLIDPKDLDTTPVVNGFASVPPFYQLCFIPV
Cytochrome P450 2D6, sequence (P10635 whole entry): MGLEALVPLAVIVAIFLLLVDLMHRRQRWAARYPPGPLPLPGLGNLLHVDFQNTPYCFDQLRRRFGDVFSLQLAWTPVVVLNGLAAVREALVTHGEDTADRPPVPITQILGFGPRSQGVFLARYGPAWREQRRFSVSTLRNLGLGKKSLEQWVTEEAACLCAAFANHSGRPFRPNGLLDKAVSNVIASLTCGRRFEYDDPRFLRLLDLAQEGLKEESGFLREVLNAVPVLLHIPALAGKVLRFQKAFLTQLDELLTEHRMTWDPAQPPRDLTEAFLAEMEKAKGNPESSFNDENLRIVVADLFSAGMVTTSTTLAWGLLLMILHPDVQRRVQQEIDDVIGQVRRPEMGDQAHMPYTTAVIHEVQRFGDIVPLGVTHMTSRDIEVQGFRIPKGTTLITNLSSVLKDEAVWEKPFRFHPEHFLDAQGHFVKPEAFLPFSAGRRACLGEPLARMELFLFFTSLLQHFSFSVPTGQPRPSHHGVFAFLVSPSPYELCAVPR
Cytochrome P450 3A4, sequence (P08684 whole entry): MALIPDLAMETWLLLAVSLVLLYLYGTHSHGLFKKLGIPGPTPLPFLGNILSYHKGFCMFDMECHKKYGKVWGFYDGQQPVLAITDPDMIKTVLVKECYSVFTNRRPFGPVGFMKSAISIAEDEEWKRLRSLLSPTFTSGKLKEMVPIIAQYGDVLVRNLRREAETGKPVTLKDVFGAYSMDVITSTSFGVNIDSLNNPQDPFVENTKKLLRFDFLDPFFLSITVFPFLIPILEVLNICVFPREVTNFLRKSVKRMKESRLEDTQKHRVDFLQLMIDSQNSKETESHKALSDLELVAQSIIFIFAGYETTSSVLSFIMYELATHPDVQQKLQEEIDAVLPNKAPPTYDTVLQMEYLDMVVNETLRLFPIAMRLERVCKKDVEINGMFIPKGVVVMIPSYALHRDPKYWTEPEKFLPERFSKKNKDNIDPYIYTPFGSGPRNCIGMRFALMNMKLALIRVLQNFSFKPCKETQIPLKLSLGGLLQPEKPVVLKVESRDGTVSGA

With `CCS(=O)(=O)c1ccc2nc(N3CCOC(c4ccccc4)C3)[nH]c2c1` (configuration not stated), the INH at Cytochrome P450 3A4, at Cytochrome P450 2D6, at Cytochrome P450 2C19, on Cytochrome P450 2C9 and at Cytochrome P450 1A2 was greater than 20 µM each time. For the same compound, the remaining at 0.5 h was determined as 76.1% in [1] and 89% in [5]. In addition, the Activity in the series on Mus musculus [2] was determined as 42.7%; in the series on Mus musculus [3], 56%. For the same compound, the solubility kinetic in series [4] is greater than 50 µM. Moreover, in series [6], the pIC50 is 9.37.
As to `CCS(=O)(=O)c1ccc2[nH]c(N3CCO[C@H](c4ccccc4)C3)nc2c1`, the figures for the Activity in the series on Mus musculus [2] and in the series on Mus musculus [3] were 71% and 67.2%, respectively.
Turning to `CCCS(=O)(=O)c1ccc2[nH]c(C3CCOC(c4ccccc4)C3)nc2c1` (mixture of isomers), the INH at Cytochrome P450 3A4 is greater than 20 µM; on Cytochrome P450 2D6, greater than 20 µM; at Cytochrome P450 2C19 it was 20 µM; on Cytochrome P450 2C9, greater than 20 µM; at Cytochrome P450 1A2 it was greater than 20 µM. Moreover, the remaining at 0.5 h in series [1] is 74%; in series [5], 65%. In series [4], the solubility kinetic is greater than 50 µM. In [6], this compound showed a pIC50 of 7.76.
